GPR7 antagonist – human neuropeptides B/W receptor 1 antagonism; P48145; GPR7-expressing cells, fluorescence antagonist assay; inhibition, % at 4.4 µM; hit rate 1.1% among 290,000; in the data active means inhibition above about 16%, passing the limit was not always enough;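 further: cells stimulated with the agonist NPW; 0% = agonist with vehicle and 100% = vehicle without agonist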
CHO parental Ca – signal in parental CHO cells, OX1R antagonist counter-screen. AID 463079. parental CHO-K1, ATP-induced calcium, Fluo-8 fluorescence. hit rate 0.63% among 330,000. inhibition, % at 5.6 µM;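 active means inhibition above that plate's mean sample inhibition plus 3 SD, cut at about 26% in these data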;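 further: 0% = ATP-challenged DMSO wells and 100% = DMSO wells without ATP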
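Assay system: parental CHO cells; Read-out basis: percent inhibition of ATP-evoked calcium rise, normalized to controls; Benchmarks: ATP and no-ATP DMSO wells; Compound dosing: single nominal dose of 5.6 µM per compound; Signal: Fluo-8 calcium dye fluorescence; Also added: ATP as calcium-mobilizing challenge; Repeats: singlicate.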
OX1R antag-1 – antagonists of human orexin 1 receptor (OX1R); hit rate 1.8% among 330,000; inhibition, % at 6.6 µM; OX1R-expressing cells, FRET antagonist read-out; O43613; in the data active means inhibition mostly above about 38%, no sharp cut-off; inactive means mostly below about 40%;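 further: 0% = agonist challenge alone and 100% = reference antagonist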
Target sequence (O43613 whole entry, looked up): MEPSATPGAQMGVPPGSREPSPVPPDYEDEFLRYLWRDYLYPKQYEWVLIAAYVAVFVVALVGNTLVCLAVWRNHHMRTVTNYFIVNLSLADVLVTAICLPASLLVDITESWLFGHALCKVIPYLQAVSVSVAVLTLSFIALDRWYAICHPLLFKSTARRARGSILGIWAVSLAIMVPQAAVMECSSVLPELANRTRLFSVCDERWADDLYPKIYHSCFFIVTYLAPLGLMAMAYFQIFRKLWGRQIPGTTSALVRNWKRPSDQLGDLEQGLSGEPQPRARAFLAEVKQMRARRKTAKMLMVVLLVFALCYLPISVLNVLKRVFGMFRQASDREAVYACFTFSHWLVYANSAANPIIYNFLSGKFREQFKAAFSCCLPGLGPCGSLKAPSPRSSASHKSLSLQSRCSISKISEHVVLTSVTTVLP
TAAR1 antag – human TAAR1 antagonism | Q96RJ0 | CHO RD-HGA16 TAAR1, Fluo-8 calcium fluorescence, antagonist | inhibition, % at 3 µM | hit rate 1.5% among 360,000 | AID 624466;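 active means inhibition above a per-plate cutoff, the mean inhibition of test compounds on that plate plus 3 SD, cut at about 49% in these data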;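 further: 0% = DMSO plus EC80 beta-PEA response and 100% = DMSO alone without agonist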
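Test system: RD-HGA16 CHO cells with stable hTAAR1 and Gα16 / Probe or stimulus: EC80 β-phenethylamine stimulus / Times: seeding 17-24 h prior, 75-min 37 °C, 30-min RT dye loading / Detection: Fluo-8 calcium-sensitive fluorescence / Read-out basis: % inhibition scaled between DMSO and EC80 PEA controls / Repeats: singlicate, one well per test compound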
TAAR1 ag – human TAAR1 agonism; CHO RD-HGA16 TAAR1, Fluo-8 calcium fluorescence; vehicle wells 0%, saturating PEA agonist 100%; activation, % at 3 µM; hit rate 0.99% among 360,000; AID 624467;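 active means activation above the mean activation of all test compounds in the run plus 3 SD, cut at about 38% in these data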
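Assay system – CHO-derived RD-HGA16 cells with stable Gα16 and human TAAR1 · Compound dosing – one-point dosing at 3 µM (nominal) · Incubation – 17-24 h seeding, 75 min 37 °C dye, 30 min RT · Measured by – kinetic Fluo-8 calcium fluorescence · Control set – DMSO vehicle as 0%, PEA at EC100 as 100% · Repeats – single well for each compound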
OX1R antag-2 – antagonists of human orexin 1 receptor; O43613; CHO/OX1R cells, Fluo-8 calcium fluorescence, orexin A; inhibition, % at 5 µM; hit rate 0.43% among 330,000; AID 434989;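 active means inhibition above its plate's threshold, mean inhibition of all tested compounds on the plate plus 3 SD, cut at about 37% in these data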;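 further: 0% = orexin A challenge wells and 100% = SB-334867-A antagonist wells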
OX1R Fluo8 conf – OX1R (human) antagonism, confirmed; CHO/OX1R cells, orexin A calcium Fluo-8 fluorescence; inhibition, % at 5 µM; shares compounds with OX1R antag-2; hit rate 38% among 1,100; in the data active means inhibition above about 29%;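 further: 0% = agonist challenge alone and 100% = reference antagonist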
CHO Ca counter – counter-screen for OX1R antagonists: effect in parental CHO cells; parental CHO-K1, ATP-induced calcium, Fluo-8 fluorescence; hit rate 9.3% among 1,100; inhibition, % at 5.6 µM; shares compounds with OX1R antag-2;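 active means inhibition above a per-plate limit, the mean inhibition of that plate's test compounds plus 3 SD, cut at about 25% in these data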;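 further: 0% = ATP challenge with DMSO and 100% = DMSO without ATP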
Starred values were filed as active, the others as inactive; / = no result shown. Sampled rows, rich in hits. Any-hit rate of the full collection: about 4.5%.

SMILES	GPR7 antagonist	CHO parental Ca	OX1R antag-1	TAAR1 antag	TAAR1 ag	OX1R antag-2	OX1R Fluo8 conf	CHO Ca counter
Cc1noc(/C=C/c2ccc(-c3ccccc3Cl)o2)c1[N+](=O)[O-]	8	21	8	/	/	29	74*	43*
Cc1ccccc1-c1cc2nc(Nc3ccc(F)cc3)n(C)c(=O)c2s1	/	/	/	45	1	/	/	/
COc1ccc(C2(C(=O)Nc3ccc(S(=O)(=O)Nc4nc(C)cc(C)n4)cc3)CCCC2)cc1OC	-2	-10	-2	-18	1	-13	/	/
CN(C)CCCNc1cc(C(C)(C)C)nc2c(-c3ccc(Cl)cc3)cnn12	10	13	9	-6	4	31	25	-3
CC(C)OC(=O)c1ccc2ccc(-c3ccccc3)nc2c1	/	/	/	-5	2	/	/	/
CCn1c(SCC(=O)N2CCCC2)nc2ccccc2c1=O	-7	-22	16	12	3	34*	0	-8
CCN(CC)S(=O)(=O)c1ccc(N2CCCCC2)c(NC(=O)C2CCN(C(=O)c3ccc(F)cc3)CC2)c1	/	-32	12	-26	0	-17	/	/
CCOC(=O)c1csc(Nc2nc3ccc(F)cc3s2)n1	-15	27	15	41	21	39	27	26*
CCOC(=O)CN(c1sc(C)c(C)c1C(=O)OCC)S(=O)(=O)c1ccc(C)cc1	/	/	/	9	-1	/	/	/
C[C@]12Cc3ccccc3C1CC1=N[C@@H](c3ccc(C(F)(F)F)cc3)O[C@@]13C[C@@H]2C(=O)N3Cc1ccncc1 (some centres not stated)	/	/	/	41	6	/	/	/
COC(=O)c1ccc2c(c1)C(C)(C)C(/C=C/c1ccccc1O)=[N+]2C	15	21	31	36	24	33	57*	46*
O=C(CSc1nc2ccccc2[nH]1)Nc1ccccc1N1CCOCC1	-14	-1	75	-16	7	38	35*	-9
Cc1ccc(S(=O)(=O)N(C)c2ccc(OC(=O)c3cccs3)cc2)cc1	/	9	6	11	2	37	-5	-3
O=C(c1ccccc1)N1CCN(c2nc3ccc([N+](=O)[O-])cc3s2)CC1	-11	24	31	5	6	23	27	22
COC(=O)c1ccc(OCC(=O)NCCC2=CCCCC2)c(OC)c1	/	-18	16	-5	17	-12	/	/
CC1(C)OC(=O)C2=C(CC(CCc3ccccc3)OC2c2cccc(C(F)(F)F)c2)O1 (configuration not stated)	/	/	/	1	-1	/	/	/
COCCNC(=O)C1(C)CCCN(Cc2ccc(Oc3ccccc3)cc2)C1 (configuration not stated)	/	/	/	-7	2	/	/	/
N#CCCn1cc(/C=N/O)c(-c2ccc(Cl)cc2)n1	4	-13	2	14	3	10	/	/
Cc1cccc(NC(=S)NCC(C)CSc2ccc(Cl)cc2)c1 (configuration not stated)	-10	24	21	15	9	34	-5	-5
Nn1c(SCc2ccccc2)nc2c(cnn2-c2ccccc2)c1=O	0	4	13	-14	5	-21	/	/
COc1cccc(-c2ccc(SCC(=O)c3ccccc3)nn2)c1	12	4	26	26	5	-23	/	/
Cc1nc2ccc(C(=O)N3c4ccccc4N=C(c4ccc(C(F)(F)F)cc4)C3C(=O)NC(C)(C)C)cc2[nH]1 (configuration not stated)	/	/	/	-16	-2	/	/	/
CN(C)c1ccc(-c2ccnc3c2CC(C)(C(=O)NCCC(F)(F)F)O3)cc1 (configuration not stated)	/	/	/	-18	0	/	/	/
COc1cccc(C(=O)OCCNC(=O)c2cccnc2)c1	-4	-14	14	-2	0	-5	/	/
Cc1c(C)n(Cc2ccc(F)cc2)c2ccc(C(=O)NCCN3CCOCC3)cc12	2	-17	17	-22	4	-15	/	/
SMILES	GPR7 antagonist	CHO parental Ca	OX1R antag-1	TAAR1 antag	TAAR1 ag	OX1R antag-2	OX1R Fluo8 conf	CHO Ca counter
Cc1ccc(NC(=O)c2ccc([N+](=O)[O-])o2)c(C)c1	-14	-2	29	3	3	-11	/	/
Cc1cccc(N2N=C(C(=O)Nc3ccc(Cl)c(S(=O)(=O)N4CCOCC4)c3)CCC2=O)c1	/	-20	5	12	13	-18	/	/
CC1CCCC(C)N1C(=O)COC(=O)c1cc(F)c(F)cc1Cl (configuration not stated)	/	-17	3	2	21	-16	/	/
COc1cc(/C=N\Nc2nncn2N)ccc1OC(C)=O	-9	-3	42	-10	1	-13	/	/
Cc1cc([N+](=O)[O-])ccc1NCc1ccccc1	10	18	12	/	/	50*	18	16
CCN(c1ccccc1)S(=O)(=O)c1ccc(OC)c(NC(=O)C2CCC2)c1	/	-16	2	-17	0	-9	/	/
CC(=O)n1cc([C@@H]2C=C(C(=O)NCc3ccccc3)O[C@H](OCc3ccc(CO)cc3)C2)c2ccccc21	/	7	23	62*	22	41	17	1
CC(C)CNc1cccc2c1S(=O)(=O)N[C@@H](C)CO2	/	/	/	-21	6	/	/	/
COc1ccc(S(=O)(=O)Cc2ccc(C(=O)N3CCN(c4cc(C)ccc4C)CC3)o2)cc1	12	-30	14	20	-1	-33	/	/
CC(=O)N1CCN(S(=O)(=O)c2cccc(C(=O)OCc3ccc(C(C)(C)C)cc3)c2)CC1	/	/	/	38	17	/	/	/
COc1cc(CCC(=O)Nc2ccc(S(=O)(=O)N3CCCC3)cc2)cc(OC)c1OC	/	-20	0	-22	7	-34	/	/
CCN(CC(=O)Nc1cc(S(=O)(=O)N2CCOCC2)ccc1Cl)Cc1ccccc1	/	-20	20	38	10	55*	14	4
CC1(C2CC2)NC(=O)N(CC(=O)NCc2ccc(Cl)cc2Cl)C1=O (configuration not stated)	/	-7	-1	-3	1	-64	/	/
COc1ccccc1NS(=O)(=O)c1cc([N+](=O)[O-])ccc1N/N=C/c1c[nH]c2ccccc12	-1	21	1	54*	12	31	20	24
CCOC(=O)[C@@H](C)N(Cc1ccc(OC)cc1)S(=O)(=O)N(Cc1ccccc1)[C@H](C(=O)OC)C(C)C	/	7	9	15	2	50*	7	58*
CCOc1ccccc1NC(=O)CN(c1nccs1)S(=O)(=O)c1ccc(N)cc1	-1	-18	72	5	2	28	30*	-15

Screening results as filed in PubChem BioAssay.
